ChEMBL document CHEMBL1124794, “Synthesis, chemistry, and antineoplastic activity of alpha-halopyridinium salts: potential pyridone prodrugs of acylated vinylogous carbinolamine tumor inhibitors” (J Med Chem, 1990)

How the values were obtained:
[1] = test system: L1210; experiment: In vivo activity against murine L1210 tumor system at the dose of 100 mg/kg, activity expressed as TDS; 0/6; format: functional, Mus musculus
Method in brief: (§1)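 L1210 lymphocytic leukemia: ascitic fluid with ca. 10^6 cells injected ip into CD2F1 mice. Dosing started 24 h after inoculation and was repeated daily for five doses in total, from solutions or suspensions made fresh each day. Toxicity day survivors were scored on day 5. Body weight difference is day 5 minus day 1. %T/C is based on median survival time versus controls.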

[2] = test system: MX1; experiment: In vivo activity against murine MX-1 tumor system at the dose of 75 mg/kg, activity expressed as body weight difference.; format: functional, Mus musculus
[3] = test system: L1210; experiment: In vivo activity against murine L1210 tumor system at the dose of 25 mg/kg, activity expressed as body weight difference; format: functional, Mus musculus; method in brief: as §1
[4] = test system: L1210; experiment: In vivo activity against murine L1210 tumor system at the dose of 50 mg/kg, activity expressed as %T/C.; format: functional, Mus musculus; method in brief: as §1
[5] = test system: L1210; experiment: In vivo activity against murine L1210 tumor system at the dose of 25 mg/kg, activity expressed as TDS; 6/6; format: functional, Mus musculus; method in brief: as §1
[6] = test system: P388; experiment: In vivo activity against P388 Lymphocytic Leukemia in CD2F1 mice at the dose of 12.5 mg/kg, activity expressed as body weight difference; format: functional, Mus musculus
Method in brief: (§2)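 CD2F1 mice were inoculated with ascitic fluid holding ca. 10^6 P388 cells. Drug was given daily from 24 h after inoculation, from solutions or suspensions made fresh each day, some as a saline suspension. TDS is survivors/initial animals on day 5. BWD is body weight on day 5 minus day 1. %T/C compares median survival of treated and control mice.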

[7] = Half life at the pH 7.0; format: ADME; details: buffer
Method in brief: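 Pyridinium-to-pyridone hydrolysis in 0.05 M phosphate buffer, ionic strength 0.25 M, 25 °C. pH set by meter. Loss of the pyridinium UV absorption maximum was followed over time to give pseudo-first-order k_obs and half-life.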

[8] = In vivo activity against murine M5076 tumor system at the dose of 50 mg/kg, activity expressed as %T/C.; format: functional, Mus musculus
[9] = test system: MX1; experiment: In vivo activity against murine MX-1 tumor system at the dose of 37.5 mg/kg, activity expressed as TDS; 4/6; format: functional, Mus musculus
[10] = test system: MX1; experiment: In vivo activity against murine MX-1 tumor system at the dose of 37.5 mg/kg, activity expressed as body weight difference.; format: functional, Mus musculus
[11] = test system: P388; experiment: In vivo activity against P388 Lymphocytic Leukemia in CD2F1 mice at the dose of 100 mg/kg, activity expressed as body weight difference; format: functional, Mus musculus; method in brief: as §2
[12] = Effect of phosphate buffer on the hydrolysis of alpha Fluoropyridinium Moity at the concentration of 0.05M, pH 8.0,25degree C; format: ADME
Method in brief: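 α-Fluoropyridinium hydrolysis to pyridone in phosphate buffer at 0.02, 0.05 or 0.10 M, pH 6.5 or 8.0, ionic strength […] °C. Pyridinium UV absorbance maximum followed with time to give pseudo-first-order kobs and half-life.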

[13] = test system: P388; experiment: In vivo activity against P388 Lymphocytic Leukemia in CD2F1 mice at the dose of 25 mg/kg, activity expressed as body weight difference; format: functional, Mus musculus; method in brief: as §2
[14] = Effect of phosphate buffer on carbamate hydrolysis in acetonitrile-water at the concentration of 0.01 M on pH 7.4, 25 degree C.; format: ADME
Method in brief: (§3)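 Bis-carbamate in acetonitrile–water (1:1), 25 ± 0.1 °C. Citrate buffer at pH 3.0 or phosphate buffer at pH 7.4, at 0.01, 0.025 or 0.05 M, ionic strength 0.136 (KCl). Kinetics followed by HPLC as the decrease in bis-carbamate peak area. The regression slope of ln(area0/areat) vs time gave pseudo-first-order kobs. Duplicates averaged.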

[15] = test system: L1210; experiment: In vivo activity against murine L1210 tumor system at the dose of 100 mg/kg, activity expressed as %T/C.; format: functional, Mus musculus
Method in brief: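 CD2F1 mice received ca. 10^6 L1210 cells in ascitic fluid ip. Treatment started 24 h after inoculation and was given daily for five doses in total. %T/C compares median survival time of treated and control animals.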

[16] = Effect of pH on carbamate hydrolysis in 0.05 M buffer concentration at the pH 8.0, 25 degree C.; format: ADME
Method in brief: (§4)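 Bis-carbamate in acetonitrile–water (1:1; buffer added to a 0.5 mg/mL acetonitrile solution), 0.05 M buffer, ionic strength 0.136 (KCl), 25 ± 0.1 °C. Buffers: phosphate pH 2.0; citrate pH 3.0–3.5; succinate pH 4.0; acetate pH 5.0; phosphate pH 6.0–8.0; borate pH 9.0; carbonate pH 10.0. HPLC bis-carbamate peak-area loss, ln(area0/areat) vs time slope = kobs. Duplicates averaged.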

[17] = test system: P388; experiment: In vivo activity against P388 Lymphocytic Leukemia in CD2F1 mice at the dose of 400 mg/kg, activity expressed as body weight difference; T-C; format: functional, Mus musculus; method in brief: as §2
[18] = test system: P388; experiment: In vivo activity against P388 Lymphocytic Leukemia in CD2F1 mice at the dose of 100 mg/kg, activity expressed as KE; format: functional, Mus musculus
[19] = Effect of phosphate buffer on carbamate hydrolysis in acetonitrile-water at the concentration of 0.025 M on pH 7.4, 25 degree C.; format: ADME; method in brief: as §3
[20] = Effect of phosphate buffer on carbamate hydrolysis in acetonitrile-water at the concentration of 0.05 M on pH 7.4, 25 degree C.; method in brief: as §3
[21] = test system: P388; experiment: In vivo activity against P388 Lymphocytic Leukemia in CD2F1 mice at the dose of 400 mg/kg, activity expressed as TDS; 2/6; format: functional, Mus musculus; method in brief: as §2
[22] = test system: P388; experiment: In vivo activity against P388 Lymphocytic Leukemia in CD2F1 mice at the dose of 100 mg/kg, activity expressed as body weight difference; T-C; format: functional, Mus musculus; method in brief: as §2
[23] = In vivo activity against murine M5076 tumor system at the dose of 60 mg/kg, activity expressed as body weight difference; T-C; format: functional, Mus musculus
[24] = Effect of pH on carbamate hydrolysis in 0.05 M buffer concentration at the pH 2.0, 25 degree C.; format: ADME; method in brief: as §4
[25] = test system: L1210; experiment: In vivo activity against murine L1210 tumor system at the dose of 166.7 mg/kg, activity expressed as body weight difference; T-C; format: functional, Mus musculus; method in brief: as §1
[26] = Half life at the pH 3.0; format: ADME; details: buffer; method in brief: as §4
[27] = test system: L1210; experiment: In vivo activity against murine L1210 tumor system at the dose of 36 mg/kg, activity expressed as KE; format: functional, Mus musculus; method in brief: as §1
[28] = test system: L1210; experiment: In vivo activity against murine L1210 tumor system at the dose of 166.7 mg/kg, activity expressed as %T/C.; format: functional, Mus musculus; method in brief: as §1
[29] = test system: L1210; experiment: In vivo activity against murine L1210 tumor system at the dose of 36 mg/kg, activity expressed as TDS; 6/6; format: functional, Mus musculus; method in brief: as §1
[30] = test system: P388; experiment: In vivo activity against P388 Lymphocytic Leukemia in CD2F1 mice at the dose of 25 mg/kg, activity expressed as body weight difference; T-C; format: functional, Mus musculus; method in brief: as §2
[31] = test system: L1210; experiment: In vivo activity against murine L1210 tumor system at the dose of 60 mg/kg, activity expressed as TDS; 6/6; format: functional, Mus musculus; method in brief: as §1
[32] = Effect of pH on carbamate hydrolysis in 0.05 M buffer concentration at the pH 4.0, 25 degree C.; format: ADME; method in brief: as §4

CC(C)NC(=O)OCc1c(COC(=O)NC(C)C)c(-c2cc[n+](C)c(F)c2)n2c1CCC2.[I-]
TDS [1]: 0 | BWD [2]: 0.2 g | BWD [3]: 0.6 g | T/C [4]: 118% | TDS [5]: 6 | BWD [6]: -1.3 g | half-life [7]: 33.8 min | T/C [8]: 118% | TDS [9]: 4 | BWD [10]: 0.3 g | BWD [11]: -7.6 g | K obs [12]: 0.02 min⁻¹ | BWD [13]: -1 g

CC(C)NC(=O)OCc1c(COC(=O)NC(C)C)c(-c2ccn(C)c(=O)c2)n2c1CCC2
K obs [14]: 0.0133 min⁻¹ | T/C [15]: 146% | K obs [16]: 0.0128 min⁻¹ | BWD [17]: -1 g | KE [18]: 0.69 | K obs [19]: 0.0134 min⁻¹ | k obs [20]: 0.000217 s⁻¹ | TDS [21]: 2 | BWD [22]: -1.8 g | BWD [23]: 0.9 g | K obs [24]: 0.33 min⁻¹ | BWD [25]: -3.8 g | half-life [26]: 22.8 min | KE [27]: -0.86 | T/C [28]: 110% | TDS [29]: 6 | BWD [30]: -0.6 g | TDS [31]: 6 | K obs [32]: 0.0149 min⁻¹
